From ChEMBL document CHEMBL1268937, “Design of more potent squalene synthase inhibitors with multiple activities” (Bioorg Med Chem, 2010) come the findings set out here.

Calls of active or inactive are those of the source. The calls are words filed in the database; no cut-off is given here.

The nature of assay [1]: (§1) Inhibition of soybean lipoxygenase measured for 6 mins. On the set-up: species or system Glycine max. Put shortly:
(§2)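 Soybean lipoxygenase (250 U/mL) with sodium linoleate (100 µM) as substrate in Tris-HCl pH 9.0. Compounds added in 60% ethanol. Absorbance at 234 nm followed for 6 min at 28 °C. Each concentration assayed twice.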

In a further assay the target is T1, Squalene synthase (Rattus norvegicus, UniProt Q02769).
T1 sequence (Q02769 whole entry): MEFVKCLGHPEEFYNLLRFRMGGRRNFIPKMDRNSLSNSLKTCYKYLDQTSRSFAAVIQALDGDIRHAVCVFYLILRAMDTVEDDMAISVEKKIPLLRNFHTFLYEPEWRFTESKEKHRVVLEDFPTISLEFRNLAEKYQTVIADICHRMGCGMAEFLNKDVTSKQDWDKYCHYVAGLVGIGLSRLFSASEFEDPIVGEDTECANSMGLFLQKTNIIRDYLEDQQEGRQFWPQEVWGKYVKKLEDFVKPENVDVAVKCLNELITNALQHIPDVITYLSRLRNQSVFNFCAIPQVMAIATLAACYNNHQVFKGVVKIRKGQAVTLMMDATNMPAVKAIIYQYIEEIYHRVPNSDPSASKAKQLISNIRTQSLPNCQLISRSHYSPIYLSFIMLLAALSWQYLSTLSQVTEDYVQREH
Kind of assay: Inhibition of squalene synthase in rat liver microsomes assessed as [3H] FPP to squalene conversion level after 10 mins by scintillation counting. The arrangement: species or system Microsome. Put shortly:
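Rat liver microsomes (18 µg protein/mL) in 50 mM phosphate pH 7.4 with 10 mM MgCl2 and 0.5 mM NADPH, preincubated with compounds for 10 min at 37 °C. Started with [3H]FPP and run for 10 min at 37 °C. Stopped with 15% ethanolic KOH, then 65 °C for 30 min. Squalene extracted into petroleum ether, washed and counted by scintillation. Triplicates; IC50 is the concentration giving 50% inhibition.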
On the technique in general: Liver microsomes are a subcellular fraction often used to study metabolism.

The subject of another assay is Liver microsomes. In words: Antioxidant activity in rat hepatic microsomes assessed as inhibition of lipid peroxidation after 45 min by spectrophotometric analysis. The assay is classed as functional, Microsome. Put shortly:
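Non-enzymatic peroxidation of rat hepatic microsomal lipids in buffer (150 mM, pH 7.4). Compounds in DMSO, 10 µM–1 mM. Started with fresh FeSO4 and incubated at 37 °C for 45 min. Thiobarbituric acid-reactive material read at 535 against 600 nm. Run in duplicate.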

The subject of assay [2] is Rattus norvegicus. Kind of assay: Antidyslipidemic activity against triton WR-1339-induced hyperlipidemia in rat assessed as reduction in plasma total cholesterol level at 56 umol/kg, ip after 24 hrs relative to control. The assay is classed as functional. The arrangement: scale not given: the % may be the effect or the level left. Summed up:
(§3)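 Hyperlipidemia induced in male Wistar rats by ip Triton WR 1339 (200 mg/kg, aqueous). Test compounds in saline given ip 1 h later; saline-only controls. Blood drawn from the aorta 24 h later. Plasma total cholesterol, LDL-cholesterol and triglycerides measured with commercial kits in duplicate. Values are means of 8–10 rats per compound.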

Assay [3] deals with Rattus norvegicus. In words: Antidyslipidemic activity against triton WR-1339-induced hyperlipidemia in rat assessed as reduction in plasma LDL-cholesterol level at 56 umol/kg, ip after 24 hrs relative to control. The class given is functional. The arrangement: scale not given: the % may be the effect or the level left. Summed up: as §3
Assay [4] relates to Rattus norvegicus. In words: Antidyslipidemic activity against triton WR-1339-induced hyperlipidemia in rat assessed as reduction in plasma triglyceride level at 56 umol/kg, ip after 24 hrs relative to control. The assay is classed as functional. On the set-up: scale not given: the % may be the effect or the level left. Put shortly: as §3
The subject of assay [5] is Rattus norvegicus. In words: Antiinflammatory activity in Wistar rat assessed as inhibition of carrageenan-induced paw edema at 300 umol/kg, ip after 3.5 hrs. The class given is functional. Put shortly:
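Male Wistar rats (150–180 g) received 0.1 mL of 2% w/v carrageenan in saline intradermally into the right hind paw; the left paw served as control. Compounds were given ip right after carrageenan. Edema was taken as paw weight increase at 3.5 h and expressed as % inhibition versus the control group. Means of 8–10 rats; Student's t-test.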
On the technique in general: The carrageenan paw model is a standard test of acute inflammation.

Assay [6] deals with Glycine max. The assay is described as §1. Summed up:
as §2

Assay [7] concerns Glycine max. Kind of assay: Inhibition of soybean lipoxygenase at up to 150 uM. The note with it: TDE = time-dependent effect. Put shortly:
as §2

In the case of `Br.OC1(c2ccc3ccccc3c2)CN2CCCCC2CO1` (stereo unspecified), the IC50 – broadly, the concentration that gives 50% inhibition – is above 300 µM in [1], 130 µM at Squalene synthase and 440 µM with Liver microsomes. Also, the figures for the Activity in the assay on Rattus norvegicus [2], in the assay with Rattus norvegicus [3] and in the assay on Rattus norvegicus [4] were 33%, 42% and 41%, respectively. Also, in the assay with Rattus norvegicus [5], the outcome was Active.

Consider `Br.OC1(c2ccc(-c3ccc4ccccc4c3)cc2)CN2CCCCC2CO1` (stereo unspecified), for which the IC50 in [1] is above 100 µM; with Liver microsomes, 117 µM. For the same compound, the Activity in the assay with Rattus norvegicus [2] is reported as 49%; with Rattus norvegicus [3], 33%; with Rattus norvegicus [4] it was 34%. The result with Rattus norvegicus [5] was Active.

For the compound `Br.COc1ccc2cc(-c3ccc(C4(O)CN(C)C5CCCCC5O4)cc3)ccc2c1` (stereo unspecified), the IC50 was above 100 µM in assay [1], 1.4 µM at Squalene synthase and 48 µM in the assay on Liver microsomes. Moreover, the values for the Activity in the assay on Rattus norvegicus [2], in the assay with Rattus norvegicus [3] and with Rattus norvegicus [4] were 32%, 54% and 82%, respectively. Besides, the result in the assay on Rattus norvegicus [5] was Active.

For the compound `COc1ccc2cc([C@H](C)C(=O)O)ccc2c1` [NAPROXEN], in [1], the IC50 was 24 µM. In addition, the Activity with Rattus norvegicus [5] was 51%.

On to `Br.CN1CC(O)(c2ccc(-c3ccc4ccccc4c3)cc2)OC2CCCCC21` (stereo unspecified), for which the IC50 in assay [1] was above 100 µM; on Squalene synthase, 0.8 µM; with Liver microsomes, 118 µM. In addition, the Activity with Rattus norvegicus [2] turned out to be 43%; in the assay with Rattus norvegicus [3], 48%; in the assay on Rattus norvegicus [4], 32%.

`Br.COc1ccc2cc(-c3ccc(C4(O)CN5CCCCC5CO4)cc3)ccc2c1` (stereo unspecified): the IC50 in assay [1] is above 100 µM; on Squalene synthase, 18 µM; in the assay on Liver microsomes, 65 µM. For the same compound, the results for the Activity in the assay with Rattus norvegicus [2], in the assay on Rattus norvegicus [3] and in the assay with Rattus norvegicus [4] were 19%, 29% and 6%, respectively. Further, the result with Rattus norvegicus [5] was Active.

Regarding `Br.COc1ccc2cc(-c3ccc(C4(O)CN(C)CCO4)cc3)ccc2c1` (stereo unspecified), the half-inhibitory concentration (IC50) in assay [1] is above 100 µM; on Squalene synthase, 6.9 µM; in the assay on Liver microsomes, 30 µM. The Activity with Rattus norvegicus [2] is listed as 41%; with Rattus norvegicus [3], 9%; with Rattus norvegicus [4], 30%.

For `Br.CN1CC(O)(c2ccc3ccccc3c2)OC2CCCCC21` (stereo unspecified), the IC50 in assay [1] was above 300 µM; on Squalene synthase, 15.1 µM; in the assay with Liver microsomes, 600 µM. The Activity in the assay with Rattus norvegicus [2] came out at 43%; with Rattus norvegicus [3], 39%; in the assay with Rattus norvegicus [4] it was 51%; in the assay with Rattus norvegicus [5], 54%.

Consider `CN1CC(O)(c2ccc(-c3ccccc3)cc2)OC2CCCCC21` (stereo unspecified), for which the IC50 in assay [1] is 110 µM. Besides, the Activity was 54% with Rattus norvegicus [2], 51% in the assay with Rattus norvegicus [3] and 49% in the assay with Rattus norvegicus [4].

As for `Br.COc1ccc2cc(C3(O)CN4CCCCC4CO3)ccc2c1` (stereo unspecified), the IC50 in assay [1] was 53 µM; on Squalene synthase it was 18.7 µM; in the assay on Liver microsomes it was 390 µM. In addition, the inhibition result in the assay on Glycine max [6] is “Dose-dependent effect”; in the assay with Glycine max [7], “tde”. Further, the Activity in the assay with Rattus norvegicus [2] is on record as 45%; with Rattus norvegicus [3], 46%; in the assay with Rattus norvegicus [4] it was 37%. In addition, the result with Rattus norvegicus [5] was Active.

As to `Br.CN1CCOC(O)(c2ccc3ccccc3c2)C1` (stereo unspecified), the values for the IC50 (in [1]; on Squalene synthase; with Liver microsomes) were above 300 µM, 135 µM and 640 µM, respectively. The Activity in the assay with Rattus norvegicus [2] amounted to 51%; in the assay with Rattus norvegicus [3], 36%; in the assay with Rattus norvegicus [4] it was 40%. In the assay with Rattus norvegicus [5], the outcome was Active.

For the compound `Br.COc1ccc2cc(C3(O)CN(C)C4CCCCC4O3)ccc2c1` (stereo unspecified), the IC50 in assay [1] was 84 µM; on Squalene synthase it was 40 µM; in the assay on Liver microsomes, 220 µM. In addition, the inhibition result was “Dose-dependent effect” with Glycine max [6] and “tde” in the assay with Glycine max [7]. In addition, the Activity in the assay on Rattus norvegicus [2] was determined as 36%; in the assay with Rattus norvegicus [3], 33%; with Rattus norvegicus [4], 47%; with Rattus norvegicus [5], 53%.

`CC(C)(Sc1cc(C(C)(C)C)c(O)c(C(C)(C)C)c1)Sc1cc(C(C)(C)C)c(O)c(C(C)(C)C)c1` [PROBUCOL]: the Activity in the assay with Rattus norvegicus [2] is reported as 18%; with Rattus norvegicus [3] it was 18%; in the assay on Rattus norvegicus [4] it was 11%.

Take `Br.COc1ccc2cc(C3(O)CN(C)CCO3)ccc2c1` (stereo unspecified): the figures for the IC50 (in [1]; on Squalene synthase; in the assay on Liver microsomes) were 20 µM, 155 µM and 900 µM, respectively. Besides, the values for the inhibition result in the assay with Glycine max [6] and with Glycine max [7] were “Dose-dependent effect” and “tde”, respectively. Besides, the Activity in the assay with Rattus norvegicus [2] came out at 62%; in the assay on Rattus norvegicus [3] it was 24%; in the assay with Rattus norvegicus [4] it was 51%; in the assay with Rattus norvegicus [5], 58%.

As for `Br.CN1CCOC(O)(c2ccc(-c3ccc4ccccc4c3)cc2)C1` (stereo unspecified), the results for the IC50 (in assay [1]; on Squalene synthase; in the assay with Liver microsomes) were above 100 µM, 1.9 µM and 71 µM, respectively. Further, the Activity turned out to be 37% in the assay on Rattus norvegicus [2], 59% in the assay on Rattus norvegicus [3] and 28% in the assay on Rattus norvegicus [4]. Also, in the assay on Rattus norvegicus [5], the result was Active.
